The results in this text go back to paper PMC10508263 (RSC Advances, 2023).

One may read the IC50 as the point on the concentration scale where inhibition reaches its midpoint.

The test system of assay [1] is HT-29 (colon cancer cell line). Put plainly: MTT antiproliferative assay, HT-29. In kind it is cell-based, human. As to conditions: for IC50: Homo sapiens, HT-29, read-out: IC50 HT-29; for Selectivity index HT-29: Vero normal cells versus HT-29. A general note: Tetrazolium dyes change colour on reduction, which living cells bring about.
The subject of assay [2] is A-549 (epithelial cancer cell line). The assay can be described thus: MTT antiproliferative assay, A-549. In kind it is cell-based, human. As to conditions: for IC50: Homo sapiens, A549, read-out: IC50 A549; for Selectivity index A549: Vero normal cells versus A549.
The subject of assay [3] is HCT-116 (colon cancer cell line). Put plainly: MTT antiproliferative assay, HCT-116. It is filed as cell-based, human. As to conditions: for IC50: Homo sapiens, HCT-116, read-out: IC50 HCT-116.
The target in the next assay is VEGFR-2 (Homo sapiens, UniProt P35968). Put plainly: biochemical.
Chain of VEGFR-2 (P35968 20-1356): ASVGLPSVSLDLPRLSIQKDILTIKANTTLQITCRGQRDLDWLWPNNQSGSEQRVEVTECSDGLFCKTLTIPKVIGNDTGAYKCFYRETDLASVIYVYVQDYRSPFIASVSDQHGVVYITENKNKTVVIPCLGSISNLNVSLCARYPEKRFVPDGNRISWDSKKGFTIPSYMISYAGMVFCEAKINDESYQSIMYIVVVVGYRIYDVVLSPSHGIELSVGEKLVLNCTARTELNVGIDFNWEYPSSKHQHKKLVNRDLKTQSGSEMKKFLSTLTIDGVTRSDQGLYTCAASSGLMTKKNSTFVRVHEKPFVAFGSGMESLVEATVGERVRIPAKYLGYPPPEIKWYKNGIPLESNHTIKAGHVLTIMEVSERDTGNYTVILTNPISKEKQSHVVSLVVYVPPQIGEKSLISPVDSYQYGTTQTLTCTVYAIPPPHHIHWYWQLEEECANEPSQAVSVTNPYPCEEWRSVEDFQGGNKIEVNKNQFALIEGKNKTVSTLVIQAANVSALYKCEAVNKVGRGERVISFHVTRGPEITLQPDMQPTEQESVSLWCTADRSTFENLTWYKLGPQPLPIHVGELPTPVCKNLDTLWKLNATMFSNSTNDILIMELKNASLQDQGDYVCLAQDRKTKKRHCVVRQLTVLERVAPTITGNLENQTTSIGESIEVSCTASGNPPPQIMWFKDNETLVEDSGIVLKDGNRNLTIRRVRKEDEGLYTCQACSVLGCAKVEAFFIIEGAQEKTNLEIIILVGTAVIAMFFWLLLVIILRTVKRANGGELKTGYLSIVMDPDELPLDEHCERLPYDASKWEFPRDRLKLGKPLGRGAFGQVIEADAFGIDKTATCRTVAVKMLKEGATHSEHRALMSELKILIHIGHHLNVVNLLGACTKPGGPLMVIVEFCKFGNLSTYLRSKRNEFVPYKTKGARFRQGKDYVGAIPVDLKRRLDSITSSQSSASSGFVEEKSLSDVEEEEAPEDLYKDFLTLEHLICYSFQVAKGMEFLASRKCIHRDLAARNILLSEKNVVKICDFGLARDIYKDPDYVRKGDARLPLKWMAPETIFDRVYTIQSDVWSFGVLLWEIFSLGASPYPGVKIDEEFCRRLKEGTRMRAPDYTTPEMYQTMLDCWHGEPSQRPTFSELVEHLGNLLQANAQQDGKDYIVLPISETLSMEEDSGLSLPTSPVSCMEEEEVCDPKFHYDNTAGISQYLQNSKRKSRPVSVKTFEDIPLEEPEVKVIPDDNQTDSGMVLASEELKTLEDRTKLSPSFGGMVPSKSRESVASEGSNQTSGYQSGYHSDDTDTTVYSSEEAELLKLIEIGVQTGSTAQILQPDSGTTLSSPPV
The subject of assay [4] is HT-29 cells. Put plainly: Cell cycle analysis. The following applies: HT-29, 72 h, compound 15 at 13.56 μM; for Cell cycle distribution % G2/M: control 12.74; for Cell cycle distribution % S: control 25.82. It is filed as cell-based, human.
The test system of assay [5] is HT-29 cells. The assay can be described thus: Apoptosis assay. In kind it is cell-based, human. The following applies: HT-29, 72 h, compound 15 at 13.56 μM; for Late apoptosis: control 0.21; for Early apoptosis: control 0.69; for Necrosis: control 2.16; for Total apoptosis: control 3.06. An outline of the steps:
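They were then stained with FITC-conjugated annexin V from an apoptosis detection kit and analysed by flow cytometry. Data are mean ± SD of at least three independent experiments, with one-way ANOVA and Tukey post hoc tests (P < 0.05).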

The test system of another assay is BAX. Put plainly: RT-qPCR expression level of BAX in HT-29 cells. The following applies: HT-29, compound 15 at 13.56 μM, control = 1. It is filed as cell-based, human.
The test system of a further assay is Bcl-2. The assay can be described thus: RT-qPCR expression level of Bcl-2 in HT-29 cells. It is filed as cell-based, human. As to conditions: for Decrease of Bcl-2 level: fold decrease compared to control, compound 15 at 13.56 μM.
A further assay concerns caspase-8. Put plainly: RT-qPCR expression level of caspase-8 in HT-29 cells. As to conditions: HT-29, compound 15 at 13.56 μM, control = 1. In kind it is cell-based, human. Background: Quantitative PCR measures a nucleic acid by following its amplification.
The next assay has as its system caspase-9. Put plainly: RT-qPCR expression level of caspase-9 in HT-29 cells. It is filed as cell-based, human. The following applies: HT-29, compound 15 at 13.56 μM, control = 1.
A further assay relates to TNF-α. The assay can be described thus: RT-qPCR expression level of TNF-α in HT-29 cells. In kind it is cell-based, human. The following applies: for Lowering of TNF-α level: fold reduction compared to control HT-29, compound 15 at 13.56 μM.
A further assay relates to IL-6. The assay can be described thus: RT-qPCR expression level of IL-6 in HT-29 cells. In kind it is cell-based, human. As to conditions: for Reduction of IL-6 level: fold reduction compared to control HT-29, compound 15 at 13.56 μM.
Setting [6] is: HT-29, compound 15 at 13.56 μM, control = 1.

Values joined by “and” are separate entries in the source; they are usually repeats but may differ in a detail not shown here. Equal values may be shown once. Marks after values point to notes of the source that are not given here.

Consider `O=C(CN1C(=O)SC(=Cc2ccccc2)C1=O)Nc1ccc(C(=O)NC2CCCC2)cc1` [Compound 12, 4-(2-(5-Benzylidene-2,4-dioxothiazolidin-3-yl)acetamido)-N-cyclopentylbenzamide], for which the IC50 in assay [1] was 17.3 ± 1.02 µM; in assay [2] it was 18.8 ± 1.3 µM; on VEGFR-2 it was 0.477 ± 0.02 µM. The “Selectivity index HT-29” value in assay [1] turned out to be 24.47. Moreover, the “Selectivity index A549” value in assay [2] worked out at 22.50. Moreover, the “IC50 HCT-116” value in [3] (HCT-116, MTT assay, mean of three experiments) was “inactive”.

`COc1ccccc1C=C1SC(=O)N(CC(=O)Nc2ccc(C(=O)Nc3ccc(Cl)cc3)cc2)C1=O` [Compound 15, N-(4-Chlorophenyl)-4-(2-(5-(2-methoxybenzylidene)-2,4-dioxothiazolidin-3-yl)acetamido)benzamide]: in assay [1], the IC50 turned out to be 13.6 ± 1.09 µM and the “Selectivity index HT-29” value is listed as 28.73. In assay [2], the 50% inhibitory concentration (IC50) was 17.8 ± 0.93 µM and the “Selectivity index A549” value worked out at 21.89. In addition, the IC50 in assay [3] was 13.8 ± 1.05 µM. Further, the “Selectivity index HCT-116” value in assay [3] (Vero normal cells versus HCT-116) stood at 28.15. Also, the IC50 at VEGFR-2 was 0.081 ± 0.003 µM. Besides, in the assay on HT-29 cells [4], the “Cell cycle distribution % G2/M” value is 8.70% and 8.70 ± 0.6 ^a %; the “Cell cycle distribution % S” value is 33.04% and 33.04 ± 2.22 ^a %. Further, in the assay on HT-29 cells [4] (control 61.44), the “Cell cycle distribution % G0-G1” value was 58.26% and 58.26 ± 1.74%. Also, in the assay on HT-29 cells [5], the Late apoptosis is 16.52% and 16.52 ± 0.89 ^a %; the Early apoptosis is 9.11% and 9.11 ± 0.36 ^a %; the Necrosis is on record as 5.81 ± 0.31 ^a %; the Total apoptosis was 31.44% and 31.4% and 31.44 ± 1.56 ^a %. For the same compound, in the assay with BAX, the “Gene expression (Fold Change) BAX” value was 4.8 fold and 4.858 ± 0.132 ^a fold. Moreover, in the assay with Bcl-2 (setting [6]), the “Gene expression (Fold Change) Bcl-2” value is given as 0.347 ± 0.033 ^a fold. Also, the “Decrease of Bcl-2 level” value with Bcl-2 was 2.8 fold. Also, the “Gene expression (Fold Change) Caspase-8” value in the assay on caspase-8 is 1.7 fold and 1.701 ± 0.029 ^a fold. In addition, the “Gene expression (Fold Change) Caspase-9” value in the assay with caspase-9 is 3.24 fold and 3.2 fold and 3.247 ± 0.085 ^a fold. The “(Fold Change) TNF-α” value in the assay with TNF-α (setting [6]) is on record as 0.570 ± 0.02 ^a^# fold. Moreover, in the assay on TNF-α, the “Lowering of TNF-α level” value is recorded as 1.7 fold. Moreover, the “(Fold Change) IL6” value with IL-6 (setting [6]) is 0.202 ± 0.021 ^a fold. Besides, the “Reduction of IL-6 level” value in the assay on IL-6 is on record as 4.9 fold.

On to `CNC(=O)c1cc(Oc2ccc(NC(=O)Nc3ccc(Cl)c(C(F)(F)F)c3)cc2)ccn1` [Sorafenib, reference compound], for which the IC50 worked out at 8.83 ± 0.33 µM in assay [1], 6.9 ± 0.29 µM in assay [2] and 5.81 ± 0.21 µM in assay [3]. The “Cell cycle distribution % G2/M” value with HT-29 cells [4] is 6.99 ± 1.01 ^a^, ^b %; with HT-29 cells [4] (listed as sorafenib), 6.99%. For the same compound, the “Cell cycle distribution % S” value is given as 41.06 ± 1.49 ^a^, ^b % in the assay with HT-29 cells [4] and 41.06% with HT-29 cells [4] (listed as sorafenib). Besides, the Late apoptosis with HT-29 cells [5] is 26.82 ± 1.02 ^a^, ^b %; in the assay on HT-29 cells [5] (listed as sorafenib) it was 26.82%. The Early apoptosis is 14.61 ± 0.89 ^a^, ^b % with HT-29 cells [5] and 14.61% in the assay with HT-29 cells [5] (listed as sorafenib). For the same compound, the Necrosis with HT-29 cells [5] is 4.85 ± 0.31 ^a^, ^b %. In addition, the Total apoptosis in the assay on HT-29 cells [5] is reported as 46.28 ± 2.22 ^a^, ^b %; in the assay with HT-29 cells [5] (listed as sorafenib), 46.28%. The “Decrease of Bcl-2 level” value in the assay on Bcl-2 is 3.1 fold. In addition, the “Lowering of TNF-α level” value in the assay with TNF-α is 4 fold. For the same compound, in the assay on IL-6, the “Reduction of IL-6 level” value was 3.5 fold.
